# Reference: ChEMBL document CHEMBL2331331 (J Med Chem, 2013)
# Experiments:
# [1] = target: Vascular endothelial growth factor receptor 2 (Danio rerio, UniProt Q5GIT4); assay: Inhibition of VEGFR2 in transgenic zebrafish embryo assessed as inhibition of intersegmental vessels formation measured 33 hrs post fertilization by fluorescence microscopic analysis
# Summary of the method: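 FLK-1:EGFP transgenic zebrafish embryos, 10 per well, exposed at 28.5 °C from 15 to 31 hpf to compound in fish water at 1.25, 2.5 or 5 μM (diluted from a 10 mmol/L DMSO stock); 0.3% DMSO as vehicle control. Embryos were imaged at 33 hpf, and ISVs above the yolk extension were scored for length. n = 11, mean ± SD, ANOVA.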
# [2] = system: HeLa; assay: Cytotoxicity against human HeLa cells assessed as growth inhibition after 72 hrs by MTT assay; assay type: functional, cell-based
# Summary of the method: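 MTT viability assay with serial inhibitor dilutions for 72 h at 37 °C, then MTT for 2–4 h and OD read at 570 nm. Leukemia lines were seeded at (1–4) × 10⁴ cells/well and lysed with 20% acidified SDS. Adherent lines were seeded at (2–5) × 10³ cells/well, dosed after 24 h and dissolved in DMSO. Triplicate; mean ± SD.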
# [3] = target: Receptor-type tyrosine-protein kinase FLT3 (Homo sapiens, UniProt P36888, ITD); assay: Binding affinity to FLT3-ITD mutant (unknown origin)
# [4] = target: Vascular endothelial growth factor receptor 2 (Homo sapiens, UniProt P35968); assay: Inhibition of VEGFR2 (unknown origin)
# Vascular endothelial growth factor receptor 2 (Homo sapiens, UniProt P35968), sequence (P35968 whole entry): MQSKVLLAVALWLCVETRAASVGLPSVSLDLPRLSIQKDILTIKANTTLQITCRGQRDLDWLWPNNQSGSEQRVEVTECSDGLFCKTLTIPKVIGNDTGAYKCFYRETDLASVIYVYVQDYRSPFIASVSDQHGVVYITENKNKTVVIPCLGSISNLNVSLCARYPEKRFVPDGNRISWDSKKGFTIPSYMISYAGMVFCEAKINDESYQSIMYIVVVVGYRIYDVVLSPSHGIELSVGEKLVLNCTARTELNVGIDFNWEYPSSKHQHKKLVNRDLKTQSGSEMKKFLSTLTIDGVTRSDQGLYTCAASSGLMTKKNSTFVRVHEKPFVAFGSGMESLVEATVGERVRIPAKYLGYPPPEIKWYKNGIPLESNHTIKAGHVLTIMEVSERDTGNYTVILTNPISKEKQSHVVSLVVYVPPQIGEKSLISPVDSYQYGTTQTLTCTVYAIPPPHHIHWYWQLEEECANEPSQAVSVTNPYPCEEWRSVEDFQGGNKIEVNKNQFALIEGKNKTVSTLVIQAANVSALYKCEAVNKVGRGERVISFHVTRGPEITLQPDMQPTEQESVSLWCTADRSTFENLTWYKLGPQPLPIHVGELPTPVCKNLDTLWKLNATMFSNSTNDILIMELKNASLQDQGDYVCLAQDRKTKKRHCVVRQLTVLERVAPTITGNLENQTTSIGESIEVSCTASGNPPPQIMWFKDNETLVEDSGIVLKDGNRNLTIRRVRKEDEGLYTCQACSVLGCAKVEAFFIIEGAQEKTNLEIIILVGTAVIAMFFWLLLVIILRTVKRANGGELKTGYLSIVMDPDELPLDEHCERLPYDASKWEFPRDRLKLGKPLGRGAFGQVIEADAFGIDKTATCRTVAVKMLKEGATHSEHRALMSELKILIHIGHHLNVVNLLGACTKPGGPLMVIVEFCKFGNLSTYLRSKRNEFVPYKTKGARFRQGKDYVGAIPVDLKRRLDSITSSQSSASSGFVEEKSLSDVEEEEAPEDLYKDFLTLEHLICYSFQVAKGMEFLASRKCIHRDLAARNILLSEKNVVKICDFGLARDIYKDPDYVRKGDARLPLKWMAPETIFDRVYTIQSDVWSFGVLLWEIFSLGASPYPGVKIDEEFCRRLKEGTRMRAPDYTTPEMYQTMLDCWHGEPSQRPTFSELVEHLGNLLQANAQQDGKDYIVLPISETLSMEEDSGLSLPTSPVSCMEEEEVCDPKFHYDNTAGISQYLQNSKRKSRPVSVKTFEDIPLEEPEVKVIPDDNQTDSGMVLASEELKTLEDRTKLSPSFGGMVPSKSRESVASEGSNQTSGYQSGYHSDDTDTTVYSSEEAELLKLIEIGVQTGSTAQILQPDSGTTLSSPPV
# [5] = target: T1, Receptor-type tyrosine-protein kinase FLT3 (Homo sapiens, UniProt P36888); assay: Inhibition of FLT3 (unknown origin)
# T1 sequence (P36888 whole entry): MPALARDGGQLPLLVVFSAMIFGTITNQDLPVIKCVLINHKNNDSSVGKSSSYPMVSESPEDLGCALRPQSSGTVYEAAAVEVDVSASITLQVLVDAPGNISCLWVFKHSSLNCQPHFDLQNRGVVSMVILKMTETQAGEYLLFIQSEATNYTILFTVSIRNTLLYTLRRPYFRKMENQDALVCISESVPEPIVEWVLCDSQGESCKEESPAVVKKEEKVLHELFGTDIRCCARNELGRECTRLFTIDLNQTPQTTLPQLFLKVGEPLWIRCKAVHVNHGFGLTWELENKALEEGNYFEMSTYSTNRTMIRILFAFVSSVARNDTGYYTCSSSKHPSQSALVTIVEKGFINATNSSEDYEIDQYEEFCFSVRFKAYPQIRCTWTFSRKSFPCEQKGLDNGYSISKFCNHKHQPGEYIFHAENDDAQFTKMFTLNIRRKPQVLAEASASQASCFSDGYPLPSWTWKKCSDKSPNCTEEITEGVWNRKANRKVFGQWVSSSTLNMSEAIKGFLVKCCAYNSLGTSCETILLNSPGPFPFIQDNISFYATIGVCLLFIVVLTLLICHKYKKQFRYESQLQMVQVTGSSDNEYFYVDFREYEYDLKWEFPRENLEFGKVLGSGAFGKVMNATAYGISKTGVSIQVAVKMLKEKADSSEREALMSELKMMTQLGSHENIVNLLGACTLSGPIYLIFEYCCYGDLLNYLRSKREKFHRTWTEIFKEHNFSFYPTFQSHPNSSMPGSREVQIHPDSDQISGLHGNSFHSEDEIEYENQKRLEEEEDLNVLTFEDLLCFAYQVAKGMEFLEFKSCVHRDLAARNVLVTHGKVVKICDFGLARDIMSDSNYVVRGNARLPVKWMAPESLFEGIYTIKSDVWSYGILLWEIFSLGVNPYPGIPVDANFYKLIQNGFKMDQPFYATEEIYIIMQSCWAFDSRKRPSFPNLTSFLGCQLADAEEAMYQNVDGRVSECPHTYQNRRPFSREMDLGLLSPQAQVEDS
# Vascular endothelial growth factor receptor 2 (Danio rerio, UniProt Q5GIT4), sequence (Q5GIT4 whole entry): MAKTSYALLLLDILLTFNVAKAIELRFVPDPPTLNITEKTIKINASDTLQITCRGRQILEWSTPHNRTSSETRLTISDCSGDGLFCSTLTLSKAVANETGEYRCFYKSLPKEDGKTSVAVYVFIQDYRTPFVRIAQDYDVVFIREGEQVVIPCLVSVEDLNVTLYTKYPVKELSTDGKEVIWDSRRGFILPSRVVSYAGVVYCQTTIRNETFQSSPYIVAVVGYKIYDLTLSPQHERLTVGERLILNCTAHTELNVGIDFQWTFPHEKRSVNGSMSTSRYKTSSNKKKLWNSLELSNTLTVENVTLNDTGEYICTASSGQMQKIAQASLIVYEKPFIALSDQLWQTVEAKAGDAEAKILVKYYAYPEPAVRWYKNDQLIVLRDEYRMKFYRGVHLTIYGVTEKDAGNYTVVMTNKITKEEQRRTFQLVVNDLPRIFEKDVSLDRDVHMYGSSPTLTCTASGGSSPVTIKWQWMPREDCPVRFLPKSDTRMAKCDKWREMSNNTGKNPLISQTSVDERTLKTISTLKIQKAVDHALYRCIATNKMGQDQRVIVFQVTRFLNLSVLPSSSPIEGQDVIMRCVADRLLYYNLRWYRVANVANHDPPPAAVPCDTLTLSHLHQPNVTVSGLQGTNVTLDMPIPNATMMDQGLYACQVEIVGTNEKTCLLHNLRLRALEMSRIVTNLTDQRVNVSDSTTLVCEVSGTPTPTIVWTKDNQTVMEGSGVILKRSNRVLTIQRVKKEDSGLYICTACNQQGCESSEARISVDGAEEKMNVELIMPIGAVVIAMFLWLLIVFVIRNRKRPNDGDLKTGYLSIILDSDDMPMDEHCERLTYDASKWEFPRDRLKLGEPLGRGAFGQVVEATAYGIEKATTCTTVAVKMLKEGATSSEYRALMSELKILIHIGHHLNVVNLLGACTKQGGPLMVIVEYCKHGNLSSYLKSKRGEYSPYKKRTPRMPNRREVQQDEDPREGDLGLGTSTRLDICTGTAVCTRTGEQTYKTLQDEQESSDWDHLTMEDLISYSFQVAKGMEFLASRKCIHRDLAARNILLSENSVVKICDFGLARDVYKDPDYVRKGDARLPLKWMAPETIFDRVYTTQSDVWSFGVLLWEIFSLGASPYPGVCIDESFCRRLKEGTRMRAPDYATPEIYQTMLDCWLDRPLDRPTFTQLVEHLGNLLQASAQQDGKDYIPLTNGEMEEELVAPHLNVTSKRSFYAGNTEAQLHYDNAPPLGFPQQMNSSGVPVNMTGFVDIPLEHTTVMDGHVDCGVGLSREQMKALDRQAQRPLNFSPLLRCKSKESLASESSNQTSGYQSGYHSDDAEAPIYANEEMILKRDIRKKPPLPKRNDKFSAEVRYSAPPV
IC50 [1] [µM],Kd [3] [µM],IC50 [4] [µM],IC50 [5] [µM],Compound,IC50 [2] [µM]
74.7,–,–,–,O=C(Nc1ccc(Oc2ncnc3n[nH]cc23)cc1)c1ccc(Br)cc1,> 10
2.6,–,–,–,CNC(=O)c1cc(Oc2ccc(NC(=O)Nc3ccc(Cl)c(C(F)(F)F)c3)cc2)ccn1 [SORAFENIB],4.16
> 100,–,–,–,O=C(Nc1ccc(Nc2ncnc3[nH]ncc23)cc1)Nc1ccc(C(F)(F)F)cc1,> 10
> 100,–,–,–,O=C(Nc1ccc(C(F)(F)F)cc1)Nc1cccc(Oc2ncnc3[nH]ncc23)c1,> 10
> 100,–,–,–,O=C(NCC1CCCCC1)Nc1ccc(Oc2ncnc3[nH]ncc23)cc1,> 10
> 100,–,–,–,COc1cccc(NC(=O)Nc2ccc(Oc3ncnc4c3cnn4C)cc2)c1,> 10
> 100,–,–,–,O=C(Cc1ccc(Br)cc1)Nc1cccc(Oc2ncnc3n[nH]cc23)c1,> 10
1.05,0.0066,–,–,O=C(Nc1ccc(Oc2ncnc3[nH]ncc23)cc1)Nc1cccc(C(F)(F)F)c1,> 10
89.4,–,–,–,O=C(Nc1ccc(F)cc1)Nc1ccc(Oc2ncnc3[nH]ncc23)cc1,> 10
16.6,–,–,–,O=C(Nc1ccc(Oc2ncnc3[nH]ncc23)cc1)Nc1cccc(F)c1,> 10
74.7,–,–,–,O=C(Cc1ccc(Br)cc1)Nc1ccc(Oc2ncnc3n[nH]cc23)cc1,> 10
17.8,–,–,–,O=C(Nc1ccc(Oc2ncnc3n[nH]cc23)cc1)Nc1cccc(OC(F)(F)F)c1,> 10
> 100,–,–,–,O=C(Nc1ccc(Oc2ncnc3n[nH]cc23)cc1)NC1CCCCC1,> 10
> 100,–,–,–,Cn1ncc2c(Oc3ccc(NC(=O)Nc4ccc(C(F)(F)F)cc4)cc3)ncnc21,> 10
> 100,–,–,–,O=C(Nc1cccc(Oc2ncnc3n[nH]cc23)c1)c1ccc(C(F)(F)F)cc1,> 10
> 100,–,–,–,O=C(Nc1ccc(Br)cc1)Nc1ccc(Nc2ncnc3n[nH]cc23)cc1,> 10
> 98.2,–,–,–,CC(NC(=O)Nc1ccc(Oc2ncnc3n[nH]cc23)cc1)c1ccccc1 (stereo not given),> 10

IC50 [1] [µM],Kd [3] [µM],IC50 [4] [µM],IC50 [5] [µM],Compound,IC50 [2] [µM]
> 100,–,–,–,O=C(Nc1cccc(Oc2ncnc3[nH]ncc23)c1)c1ccc(Br)cc1,> 10
> 100,–,–,–,O=C(Nc1ccc(Oc2ncnc3n[nH]cc23)cc1)Nc1cccnc1,> 10
98.8,–,–,–,Cc1cccc(NC(=O)Nc2ccc(Oc3ncnc4[nH]ncc34)cc2)c1C,> 10
20.2,–,–,–,O=C(Nc1ccccc1)Nc1ccc(Oc2ncnc3n[nH]cc23)cc1,> 10
> 100,–,–,–,CC(NC(=O)Nc1ccc(Nc2ncnc3[nH]ncc23)cc1)c1ccccc1 (stereo not given),> 10
1.2,0.91,0.038,0.032,O=C(Nc1ccc(Oc2ncnc3[nH]ncc23)cc1)Nc1ccc(C(F)(F)F)cc1,> 10
> 100,–,–,–,O=C(Cc1ccc(C(F)(F)F)cc1)Nc1cccc(Oc2ncnc3[nH]ncc23)c1,> 10
82,–,–,–,COc1cccc(NC(=O)Nc2ccc(Oc3ncnc4n[nH]cc34)cc2)c1,> 10
74.7,–,–,–,O=C(Nc1ccc(Br)cc1)Nc1ccc(Oc2ncnc3[nH]ncc23)cc1,> 10
> 100,–,–,–,Cc1cccc(NC(=O)Nc2ccc(Nc3ncnc4n[nH]cc34)cc2)c1C,> 10
8.46,–,–,–,O=C(Nc1ccc(Oc2ncnc3[nH]ncc23)cc1)Nc1ccc(C(F)(F)F)cc1Cl,> 10
> 100,–,–,–,O=C(Nc1ccc(Oc2ncnc3[nH]ncc23)cc1)Nc1ccc(N2CCOCC2)cc1,> 10
7.73,–,–,–,CC(C)c1cccc(NC(=O)Nc2ccc(Oc3ncnc4n[nH]cc34)cc2)c1,> 10
> 100,–,–,–,COc1cccc(NC(=O)Nc2ccc(Nc3ncnc4[nH]ncc34)cc2)c1,> 10
5.18,–,–,–,O=C(Nc1ccc(Oc2ncnc3n[nH]cc23)cc1)Nc1cc(C(F)(F)F)cc(C(F)(F)F)c1,> 10
> 100,–,–,–,O=C(Nc1ccc(Br)cc1)Nc1cccc(Oc2ncnc3[nH]ncc23)c1,> 10
